Test results taken from ChEMBL document CHEMBL4393712, “Discovery of chalcone-modified estradiol analogs as antitumour agents that Inhibit tumour angiogenesis and epithelial to mesenchymal transition” (Eur J Med Chem, 2019).
The source made the active and inactive calls. The calls are words filed in the database; no cut-off is given here.

Tests used:
[1] = test system: SK-N-SH; assay: Antitumour activity against human SK-N-SH cells assessed as cell growth inhibition measured after 72 hrs by SRB assay; type: functional, cell-based
In short: (§1)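 Exponentially growing cells trypsinized, seeded at 5 × 10^4 cells/mL in 96-well plates, cultured overnight, then exposed to compounds for 72 h. Cells fixed with 10% TCA 1 h, stained with SRB 15 min, dye dissolved in Tris-HCl, absorbance read; 50% growth-inhibitory concentration calculated.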

[2] = test system: B16; assay: Antitumour activity against mouse B16 cells assessed as cell growth inhibition measured after 72 hrs by SRB assay; type: functional, cell-based; conditions: B16, 72 h; in short: as §1
[3] = test system: ECa-109 cell line; assay: Antitumour activity against human EC109 cells assessed as cell growth inhibition measured after 72 hrs by SRB assay; type: functional, cell-based; conditions: ECa-109, 72 h; in short: as §1
[4] = test system: MGC-803; assay: Antitumour activity against human MGC803 cells assessed as cell growth inhibition measured after 72 hrs by SRB assay; type: functional, cell-based; conditions: MGC-803, 72 h; in short: as §1
[5] = test system: A549; assay: Antitumour activity against human A549 cells assessed as cell growth inhibition measured after 72 hrs by SRB assay; type: functional, cell-based; conditions: A549, 72 h; in short: as §1
[6] = test system: SMMC-7721; assay: Antitumour activity against human SMMC7721 cells assessed as cell growth inhibition measured after 72 hrs by SRB assay; type: functional, cell-based; conditions: SMMC-7721, 72 h; in short: as §1
[7] = test system: Chorioallantoic membrane; assay: Antiangiogenic activity in chicken chorioallantoic membrane assessed as reduction in neovascularization at 50 ug/ml measured after 72 hrs by CAM assay; type: functional; conditions: Gallus gallus
In short: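 Fertilized chicken eggs incubated 6 days at 37 °C; shell windowed and CAM treated (compounds and controls at […] as printed; saline vehicle control). Eggs re-incubated humidified; membranes fixed and harvested after 72 h. Angiogenesis scored by counting blood vessels and imaging neovascular zones; ten eggs per group.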

[8] = Toxicity in nude mouse xenografted with human MCF7 cells assessed as liver edema at 45 mg/kg/day, ip administered for 21 days by HE staining analysis; type: organism-based; conditions: in vivo, 504 h
[9] = Toxicity in nude mouse xenografted with human MCF7 cells assessed as decrease in body weight at 45 mg/kg/day, ip administered for 21 days; type: organism-based; conditions: in vivo, 504 h
In short: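 Nude mice (male/female, 4–6 weeks) injected subcutaneously in right forelimb with 5 × 10^7 MCF-7 cells in 200 µL saline; at mean tumour 100 mm3 randomized (n = 5/group): saline 0.2 mL/day, 22.5 or 45 mg/kg/day ip for 21 days. Body weight and tumour volume (length × width²/2) every other day; tumours weighed at day 21.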

[10] = test system: HUVEC; assay: Cytotoxicity against HUVEC assessed as reduction in cell viability measured after 48 to 72 hrs by MTT assay; type: cell-based; conditions: human
In short: (§2)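 Cells seeded at 3 × 10^3 per well in 96-well plates, incubated overnight, then given fresh medium with a range of drug concentrations for 48 h or 72 h. MTT added (final 500 µg/mL) for 4 h, formazan dissolved in DMSO, absorbance at 570 nm; IC50 derived. Mean ± SD of 3 independent tests.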

[11] = test system: GES1; assay: Cytotoxicity against human GES-1 cells assessed as reduction in cell viability measured after 48 to 72 hrs by MTT assay; type: cell-based; in short: as §2
[12] = test system: MGC-803; assay: Cytotoxicity against human MGC803 cells assessed as reduction in cell viability measured after 48 to 72 hrs by MTT assay; type: cell-based; in short: as §2
[13] = test system: PC-3; assay: Cytotoxicity against human PC3 cells assessed as reduction in cell viability measured after 48 to 72 hrs by MTT assay; type: cell-based; in short: as §2
[14] = Hepatotoxicity in nude mouse xenografted with human MCF7 cells assessed as increase in serum alanine transaminase level at 45 mg/kg/day, ip administered for 21 days by biochemical automatic analyzer; type: toxicity, organism-based; conditions: in vivo, 504 h
[15] = Hepatotoxicity in nude mouse xenografted with human MCF7 cells assessed as increase in serum aspartate transaminase level at 45 mg/kg/day, ip administered for 21 days by automatic biochemical analyzer; type: toxicity, organism-based; conditions: in vivo, 504 h
[16] = Hepatotoxicity in nude mouse xenografted with human MCF7 cells assessed as increase in serum alkaline phosphatase level at 45 mg/kg/day, ip administered for 21 days by biochemical automatic analyzer; type: toxicity, organism-based; conditions: in vivo, 504 h

COc1cc2c(cc1O)CC[C@@H]1[C@@H]2CC[C@]2(C)[C@@H](O)CC[C@@H]12 [2-METHOXYESTRADIOL]
IC50 [1]: 1.6 µM
IC50 [2]: 3.4 µM
IC50 [3]: 4.1 µM
IC50 [4]: 4 µM
IC50 [5]: 1.1 µM
IC50 [6]: 8.4 µM
inhibition [7]: Active
Activity [8]: Toxic
Activity [9]: Toxic
Activity [10]: Toxic
Activity [11]: Toxic
Activity [12]: Toxic
Activity [13]: Toxic
Activity [14]: Toxic
Activity [15]: Toxic
Activity [16]: Toxic
